In ChEMBL document CHEMBL3867485, “Design, Conformation, and Crystallography of 2-Naphthyl Phenyl Ethers as Potent Anti-HIV Agents” (ACS Med Chem Lett, 2016):
pEC50: −log10 of the molar value. ≈ marks a conversion by molar mass, not a printed value.

Legend:
[1] = Inhibition of wild-type HIV1 3B reverse transcriptase infected in human MT2 cells assessed as protection against viral infection by MTT assay; type: cell-based; conditions: Human immunodeficiency virus 1, 3B
How it was run: (§1)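 Human MT-2 T cells, run in triplicate. For antiviral activity, cells were infected with the HIV-1 IIIB strain, and EC50 was taken as the dose giving 50% protection of infected cells. For cytotoxicity, CC50 was the concentration that inhibited MT-2 cell growth by 50%.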

[2] = Cytotoxicity against human MT2 cells assessed as reduction in cell growth by MTT assay; type: toxicity, cell-based; how it was run: as §1
[3] = Aqueous solubility of the compound at pH 6.5 by shake-flask method; type: physicochemical

Question: With `N#Cc1cc2c(Oc3ccc(F)cc3OCCn3ccc(=O)[nH]c3=O)cc(F)cn2c1` as the compound, how does the pEC50 [1] read?
Answer: Its pEC50 is 9.40.

Question: Which results are given for `Cc1cc2ccc(C#N)cc2c(C)c1Oc1ccccc1OCCn1ccc(=O)[nH]c1=O`?
Answer: pEC50 [1]: 6.80; CC50 [2]: 5000 nM

Question: With `N#Cc1ccc2c(Cl)cc(Oc3ccc(F)cc3OCCn3ccc(=O)[nH]c3=O)cc2c1` as the compound, how does the pEC50 [1] read?
Answer: The pEC50 was 7.62.

Question: What about the CC50 [2] of the same compound?
Answer: Its CC50 is greater than 100000 nM.

Question: With `N#Cc1ccc2c(Cl)cc(Oc3ccccc3OCCn3ccc(=O)[nH]c3=O)cc2c1` as the compound, how does the pEC50 [1] read?
Answer: The pEC50 was 7.85.

Question: What about the CC50 [2] of the same compound?
Answer: Its CC50 is 12000 nM.

Question: With `Cc1c(Oc2ccccc2OCCn2ccc(=O)[nH]c2=O)cc(C(C)C)c2ccc(C#N)cc12` as the compound, how does the pEC50 [1] read?
Answer: Its pEC50 is 7.80.

Question: And the CC50 [2]?
Answer: Its CC50 is 9000 nM.

Question: With `Cc1c(Oc2ccc(F)cc2OCCn2ccc(=O)[nH]c2=O)cc(F)c2ccc(C#N)cc12` as the compound, how does the pEC50 [1] read?
Answer: The pEC50 was 8.52.

Question: And the CC50 [2]?
Answer: Its CC50 is greater than 100000 nM.

Question: With `Cc1c(Oc2ccc(F)cc2OCCn2ccc(=O)[nH]c2=O)cc(Cl)c2ccc(C#N)cc12` as the compound, how does the pEC50 [1] read?
Answer: The pEC50 was 8.44.

Question: What about the CC50 [2] of the same compound?
Answer: The CC50 was 82000 nM.

Question: What does the source list for `N#Cc1ccc2ccc(Oc3ccc(F)cc3OCCn3ccc(=O)[nH]c3=O)cc2c1`?
Answer: pEC50 [1]: 7.59; CC50 [2]: > 100000 nM

Question: Which results are given for `Cc1cc(Oc2ccc(F)cc2OCCn2ccc(=O)[nH]c2=O)c(F)c2cc(C#N)ccc12`?
Answer: pEC50 [1]: 7.24; CC50 [2]: 45000 nM

Question: With `Cc1c(Oc2ccccc2OCCn2ccc(=O)[nH]c2=O)c(C)c2cc(C#N)ccc2c1C` as the compound, how does the pEC50 [1] read?
Answer: The pEC50 was 6.24.

Question: What about the CC50 [2] of the same compound?
Answer: Its CC50 is greater than 100000 nM.

Question: Which results are given for `Cc1c(Oc2ccc(Cl)cc2OCCn2ccc(=O)[nH]c2=O)cc(F)c2ccc(C#N)cc12`?
Answer: pEC50 [1]: 7.74; CC50 [2]: 6000 nM

Question: With `Cc1c(Oc2ccccc2OCCn2ccc(=O)[nH]c2=O)cc(Cl)c2ccc(C#N)cc12` as the compound, how does the pEC50 [1] read?
Answer: Its pEC50 is 8.21.

Question: What about the CC50 [2] of the same compound?
Answer: Its CC50 is greater than 100000 nM.

Question: And the solubility thermodynamic [3]?
Answer: The solubility thermodynamic was 20.6 µg/mL (≈ 46 µM).

Question: With `N#Cc1ccc2c(F)cc(Oc3ccc(F)cc3OCCn3ccc(=O)[nH]c3=O)c(Cl)c2c1` as the compound, how does the pEC50 [1] read?
Answer: Its pEC50 is 8.15.

Question: What about the CC50 [2] of the same compound?
Answer: Its CC50 is 28000 nM.

Question: With `Cc1cc(Oc2ccccc2OCCn2ccc(=O)[nH]c2=O)c(Cl)c2cc(C#N)ccc12` as the compound, how does the pEC50 [1] read?
Answer: The pEC50 was 8.30.

Question: And the CC50 [2]?
Answer: Its CC50 is greater than 100000 nM.

Question: With `N#Cc1ccc2c(F)cc(Oc3ccccc3OCCn3ccc(=O)[nH]c3=O)c(Cl)c2c1` as the compound, how does the pEC50 [1] read?
Answer: Its pEC50 is 8.30.

Question: And the CC50 [2]?
Answer: Its CC50 is greater than 100000 nM.

Question: With `CCc1cc(Oc2ccccc2OCCn2ccc(=O)[nH]c2=O)c(C)c2cc(C#N)ccc12` as the compound, how does the pEC50 [1] read?
Answer: Its pEC50 is 8.22.

Question: And the CC50 [2]?
Answer: The CC50 was 12000 nM.

Question: With `Cc1cc(Oc2ccc(F)cc2OCCn2ccc(=O)[nH]c2=O)c(C)c2cc(C#N)ccc12` as the compound, how does the pEC50 [1] read?
Answer: Its pEC50 is 8.72.

Question: What about the CC50 [2] of the same compound?
Answer: The CC50 was greater than 100000 nM.

Question: With `CCOc1cc(Oc2ccccc2OCCn2ccc(=O)[nH]c2=O)c(C)c2cc(C#N)ccc12` as the compound, how does the pEC50 [1] read?
Answer: The pEC50 was 8.00.

Question: And the CC50 [2]?
Answer: The CC50 was greater than 100000 nM.

Question: With `N#Cc1ccc2cc(Oc3ccccc3OCCn3ccc(=O)[nH]c3=O)ccc2c1` as the compound, how does the pEC50 [1] read?
Answer: The pEC50 was 5.89.

Question: What about the CC50 [2] of the same compound?
Answer: The CC50 was 9000 nM.

Question: With `Cc1c(Oc2ccccc2OCCn2ccc(=O)[nH]c2=O)cc(F)c2ccc(C#N)cc12` as the compound, how does the pEC50 [1] read?
Answer: The pEC50 was 8.11.

Question: What about the CC50 [2] of the same compound?
Answer: The CC50 was greater than 100000 nM.

Question: And the solubility thermodynamic [3]?
Answer: Its solubility thermodynamic is 28.2 µg/mL (≈ 65.4 µM).

Question: With `COc1cc(Oc2ccccc2OCCn2ccc(=O)[nH]c2=O)c(C)c2cc(C#N)ccc12` as the compound, how does the pEC50 [1] read?
Answer: Its pEC50 is 7.77.

Question: And the CC50 [2]?
Answer: Its CC50 is greater than 100000 nM.

Question: With `Cc1cc(Oc2ccccc2OCCn2ccc(=O)[nH]c2=O)c(C)c2cc(C#N)ccc12` as the compound, how does the pEC50 [1] read?
Answer: Its pEC50 is 8.46.

Question: And the CC50 [2]?
Answer: Its CC50 is greater than 100000 nM.

Question: With `Cc1cc(Oc2ccccc2OCCn2ccc(=O)[nH]c2=O)cc2cc(C#N)ccc12` as the compound, how does the pEC50 [1] read?
Answer: Its pEC50 is 8.31.

Question: What about the CC50 [2] of the same compound?
Answer: Its CC50 is 6000 nM.

Question: With `COCc1cc(Oc2ccccc2OCCn2ccc(=O)[nH]c2=O)c(C)c2cc(C#N)ccc12` as the compound, how does the pEC50 [1] read?
Answer: Its pEC50 is 7.82.

Question: And the CC50 [2]?
Answer: Its CC50 is 16000 nM.

Question: With `CCCc1cc(Oc2ccccc2OCCn2ccc(=O)[nH]c2=O)c(C)c2cc(C#N)ccc12` as the compound, how does the pEC50 [1] read?
Answer: The pEC50 was 7.68.

Question: What about the CC50 [2] of the same compound?
Answer: The CC50 was 15000 nM.

Question: With `N#Cc1ccc2ccc(Oc3ccccc3OCCn3ccc(=O)[nH]c3=O)cc2c1` as the compound, how does the pEC50 [1] read?
Answer: The pEC50 was 7.66.

Question: What about the CC50 [2] of the same compound?
Answer: The CC50 was 15000 nM.

Question: With `Cc1c(Oc2ccccc2OCCn2ccc(=O)[nH]c2=O)cc(CC2CC2)c2ccc(C#N)cc12` as the compound, how does the pEC50 [1] read?
Answer: Its pEC50 is 7.74.

Question: What about the CC50 [2] of the same compound?
Answer: Its CC50 is 13000 nM.
